Assay results taken from ChEMBL document CHEMBL1152226 (Bioorg Med Chem, 2008).

How the values were obtained:
[1] = target: Inosine-5'-monophosphate dehydrogenase 1 (Homo sapiens, UniProt P20839); test: Inhibition of human IMPDH1
In short: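 Run in duplicate with IMPDH type 1 (100 nM; line 2) or type 2 (30 nM; line 3) in 50 mM Tris pH 8.0, 100 mM KCl, 1 mM DTT, with IMP and NAD substrates. Inhibitors were added from DMSO to 1% final. At 25 °C, NADH formation was followed at 340 nm. Ki(app) came from fitting steady-state velocities versus inhibitor concentration to the Morrison equation.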

[2] = target: Inosine-5'-monophosphate dehydrogenase 2 (Homo sapiens, UniProt P12268); test: Inhibition of human IMPDH2
[3] = tested on: K562; test: Antiproliferative activity against human K562 cells after 72 hrs by MTS assay; type: functional, cell-based
[4] = Selectivity ratio of IC50 for human K562 cells to Ki for human IMPDH2; type: ADME, cell-based

Chain of Inosine-5'-monophosphate dehydrogenase 1 (P20839 whole entry): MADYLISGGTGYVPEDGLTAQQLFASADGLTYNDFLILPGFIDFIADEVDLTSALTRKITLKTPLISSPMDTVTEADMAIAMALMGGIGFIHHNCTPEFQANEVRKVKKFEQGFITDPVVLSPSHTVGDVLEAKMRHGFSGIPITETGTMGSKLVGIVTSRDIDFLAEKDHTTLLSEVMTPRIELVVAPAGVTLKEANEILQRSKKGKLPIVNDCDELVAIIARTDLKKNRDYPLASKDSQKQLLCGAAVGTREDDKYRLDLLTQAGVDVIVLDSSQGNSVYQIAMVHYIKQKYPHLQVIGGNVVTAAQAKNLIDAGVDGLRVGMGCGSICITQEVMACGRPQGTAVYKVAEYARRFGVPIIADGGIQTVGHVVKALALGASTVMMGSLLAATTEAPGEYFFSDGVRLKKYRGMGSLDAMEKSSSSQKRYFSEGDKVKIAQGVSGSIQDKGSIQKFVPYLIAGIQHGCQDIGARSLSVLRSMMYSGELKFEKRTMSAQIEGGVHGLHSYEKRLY

SMILES | Ki [1] | Ki [2] | IC50 ([3]; Homo sapiens, K562, 72 h) | IC50 ([3]; k562) | Ratio [4]
COc1cc(C/C=C(\C)CCC(=O)O)ccc1-c1cnco1 | 42.8 µM | 14.3 µM | > 100 µM |  | 
COc1c(C/C=C(\C)CCC(=O)O)cc(-c2cnco2)c(OC)c1C | > 100 µM | > 100 µM |  |  | 
COc1ccc(C/C=C(\C)CCC(=O)O)cc1-c1cnco1 | 20.8 µM | 8.7 µM | > 100 µM |  | 
COc1cc(OC)c(-c2cnco2)cc1C/C=C(/C)CCC(=O)O | 97.3 µM | 30.1 µM | 71 µM |  | 

Stronger by Ki [1], values ahead:

Ki [1] | Ki [2] | IC50 ([3]; Homo sapiens, K562, 72 h) | IC50 ([3]; k562) | SMILES | Ratio [4]
16 µM | 4.3 µM | 56 µM |  | COc1cc(OC)c(-c2cnco2)cc1C/C=C(\C)CCC(=O)O (stereo in doubt; 3) | 10
10.3 µM | 2.3 µM |  | 88 µM | COc1cc(OC)c(-c2cnco2)cc1C/C=C(\C)CCC(=O)O (stereo in doubt; 3-E) | 
